Here are results for 28 molecules from ChEMBL document CHEMBL3853305, “Synthesis, characterization and antitubercular activities of novel pyrrolyl hydrazones and their Cu-complexes” (Eur J Med Chem, 2016).

The subject of data set [1] is Mycobacterium tuberculosis. In words: Antitubercular activity against Mycobacterium tuberculosis H37Rv after 5 days by microplate alamar blue assay. The format is functional. As to conditions: for MIC: Mycobacterium tuberculosis, H37Rv, 120 h. Put shortly:
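Middlebrook 7H9 broth; serial dilutions of 0.2–100 μg/mL made in the plate. Incubated at 37°C for 5 days, then 1:1 alamar blue/10% Tween 80 added and incubated 24 h. MIC is the lowest concentration that prevents the blue-to-pink change. Ethambutol and rifampicin were standards.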
In general terms: The colour change of resazurin is a common sign of viable cells or microbes.

Data set [2] in a line: Cytotoxicity against human A549 cells assessed as decrease in cell viability after 72 hrs by MTT assay. It counts as toxicity, cell-based. Put shortly: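 Human A549 lung adenocarcinoma cells; viability read as cellular MTT conversion to formazan in a non-radioactive cell proliferation kit. Cisplatin was the positive control. IC50 values are means ± SEM of three independent experiments.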
A general note: Tetrazolium assays rely on reduction of a dye to a coloured formazan, in cell work by metabolically active cells.

Data set [3] has as its target T1, Enoyl-[acyl-carrier-protein] reductase [NADH] (Mycobacterium tuberculosis, UniProt P9WGR1).
T1 sequence (P9WGR1 whole entry): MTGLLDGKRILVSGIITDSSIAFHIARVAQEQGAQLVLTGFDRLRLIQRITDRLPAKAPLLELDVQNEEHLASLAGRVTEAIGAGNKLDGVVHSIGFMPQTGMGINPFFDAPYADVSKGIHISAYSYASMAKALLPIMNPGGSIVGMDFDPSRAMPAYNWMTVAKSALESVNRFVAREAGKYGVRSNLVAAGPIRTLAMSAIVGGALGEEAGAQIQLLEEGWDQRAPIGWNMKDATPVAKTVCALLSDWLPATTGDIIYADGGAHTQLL
In words: Inhibition of His6-tagged recombinant Mycobacterium tuberculosis InhA expressed in protease-deficient Escherichia coli (BL21) using trans-2-dodecenoyl-coenzyme A as substrate assessed as NADH oxidation. The method in brief:
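InhA-6xHis from E. coli BL21 (pHAT5/InhA), induced overnight with 1 mM IPTG at 20°C, purified on Ni-NTA and desalted. Assay at 25°C in 30 mM PIPES, 150 mM NaCl, pH 6.8, with 250 μM NADH, 50 μM DDCoA and 5% DMSO final. Compound screened at 50 μM. % inhibition taken from slopes with and without inhibitor. Triclosan was the reference.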

pIC50: −log10 of the molar value. ≈ marks a conversion by molar mass, not a printed value.

Broadly, the MIC is the least concentration at which growth counts as inhibited. High values mean a need for much substance, low ones inhibition by little substance. Consider `C/C(=N\NC(=O)c1ccc(-n2cccc2)cc1)C(=O)Nc1ccc(F)cc1`, for which, in data set [1], the “-logMIC” value is recorded as 5.2 and the MIC amounted to 6.25 µg/mL (≈ 17.2 µM).
The like results for `COc1cccc(NC(=O)/C(C)=N/NC(=O)c2ccc(-n3cccc3)cc2)c1` were, in that order, 4.3 and 50 µg/mL (≈ 133 µM).
The like results for `C/C(CCC(=O)Nc1ccc(Br)cc1)=N\NC(=O)c1ccc(-n2cccc2)cc1` were, in that order, 5.2 and 6.25 µg/mL (≈ 13.8 µM).
The like results for `C/C(=N\NC(=O)c1ccc(-n2cccc2)cc1)C(=O)Nc1cccc(F)c1` were, in that order, 4.58 and 12.5 µg/mL (≈ 34.3 µM).
As to `C/C(=N\NC(=O)c1ccc(-n2cccc2)cc1)C(=O)Nc1cc(Cl)cc(Cl)c1`, in data set [1], the “-logMIC” value amounted to 4.9 and it took 12.5 µg/mL (≈ 30.1 µM) to inhibit growth (MIC).
The like results for `C/C(CCC(=O)Nc1ccccc1)=N\NC(=O)c1ccc(-n2cccc2)cc1` were, in that order, 4.3 and 50 µg/mL (≈ 134 µM).
The like results for `C/C(CCC(=O)Nc1ccccc1Cl)=N\NC(=O)c1ccc(-n2cccc2)cc1` were, in that order, 4.6 and 25 µg/mL (≈ 61.1 µM).
In the same order, the values of `C/C(=N\NC(=O)c1ccc(-n2cccc2)cc1)C(=O)Nc1cccc(Br)c1` are 4.9 and 12.5 µg/mL (≈ 29.4 µM).
For the molecule `C/C(=N\NC(=O)c1ccc(-n2cccc2)cc1)C(=O)Nc1cc(Br)cc(Br)c1`, in data set [1], the “-logMIC” value was 4.9 and the MIC stood at 12.5 µg/mL (≈ 24.8 µM).
Usually IC50 stands for the concentration that gives 50% inhibition. `C/C(=N\NC(=O)c1ccc(-n2cccc2)cc1)C(=O)Nc1ccc(Br)cc1`: in data set [2], the IC50 at 72 h was determined as 441 µM. Moreover, in data set [1], the “-logMIC” value is recorded as 5.5 and the MIC was 3.12 µg/mL (≈ 7.34 µM).
As to `C/C(=N\NC(=O)c1ccc(-n2c(C)ccc2C)cc1)C(=O)Nc1c(Cl)cccc1Cl`, in data set [1], the “-logMIC” value is 4 and the MIC is 100 µg/mL (≈ 226 µM).
`C/C(CCC(=O)Nc1ccc(Cl)cc1)=N\NC(=O)c1ccc(-n2cccc2)cc1`: in data set [2], the IC50 at 72 h is 406 µM. Besides, in data set [1], the “-logMIC” value is 5.5 and the MIC stood at 3.12 µg/mL (≈ 7.63 µM).
For the molecule `C/C(=N/NC(=O)c1ccc(-n2cccc2)cc1)C(N)=O`, in data set [1], the “-logMIC” value is listed as 4.3 and 50 µg/mL (≈ 185 µM) was the least that counted as inhibitory (MIC).
Take `COc1ccc(NC(=O)/C(C)=N/NC(=O)c2ccc(-n3cccc3)cc2)cc1`: in data set [1], the “-logMIC” value worked out at 4.3 and inhibition of growth (MIC) required 50 µg/mL (≈ 133 µM).
As to `C/C(CCC(=O)Nc1cccc(Br)c1)=N\NC(=O)c1ccc(-n2cccc2)cc1`, the “-logMIC” value in data set [1] is 4.9.
For the molecule `C/C(=N\NC(=O)c1ccc(-n2cccc2)cc1)C(=O)Nc1c(Cl)cccc1Cl`, in data set [1], the “-logMIC” value is recorded as 4.6 and 25 µg/mL (≈ 60.2 µM) was the least that counted as inhibitory (MIC).
In the same order, the values of `C/C(CCC(=O)Nc1cc(Cl)cc(Cl)c1)=N\NC(=O)c1ccc(-n2cccc2)cc1` are 4.6 and 25 µg/mL (≈ 56.4 µM).
The like results for `C/C(CCC(=O)Nc1cccc(F)c1)=N\NC(=O)c1ccc(-n2cccc2)cc1` were, in that order, 4.6 and 12.5 µg/mL (≈ 31.9 µM).
`C/C(CCC(=O)Nc1cccc(Cl)c1)=N\NC(=O)c1ccc(-n2cccc2)cc1` yielded an MIC in data set [1] of 12.5 µg/mL (≈ 30.6 µM).
Broadly, the pIC50 is the IC50 on a negative log10 scale, so that one unit is a factor of ten. Take `C/C(CCC(=O)Nc1ccc(F)cc1)=N\NC(=O)c1ccc(-n2cccc2)cc1`: the half-inhibitory concentration (IC50) at 72 h in data set [2] is 438 µM. Also, the pIC50 in data set [3] is 5.11. For the same molecule, in data set [1], the “-logMIC” value is recorded as 5.5 and the minimum inhibitory concentration (MIC) was found to be 3.12 µg/mL (≈ 7.95 µM).
For `C/C(CCC(=O)Nc1ccccc1F)=N\NC(=O)c1ccc(-n2cccc2)cc1`, in data set [1], the “-logMIC” value is listed as 4.6 and the minimal inhibitory concentration (MIC) turned out to be 25 µg/mL (≈ 63.7 µM).
For `C/C(=N\NC(=O)c1ccc(-n2cccc2)cc1)C(=O)Nc1ccccc1F`, in data set [1], the “-logMIC” value is 4.3 and it took 25 µg/mL (≈ 68.6 µM) to inhibit growth (MIC).
In the same order, the values of `C/C(=N\NC(=O)c1ccc(-n2c(C)ccc2C)cc1)C(=O)Nc1ccc(Br)cc1` are 5.2 and 6.25 µg/mL (≈ 13.8 µM).
Take `COc1ccc(NC(=O)/C(C)=N/NC(=O)c2ccc(-n3c(C)ccc3C)cc2)cc1`: in data set [1], the “-logMIC” value was determined as 4.6 and the MIC is 25 µg/mL (≈ 61.8 µM).
`COc1ccccc1NC(=O)CC/C(C)=N/NC(=O)c1ccc(-n2cccc2)cc1`: in data set [1], the “-logMIC” value was determined as 4 and the MIC was 100 µg/mL (≈ 247 µM).
On to `CC[C@@H](CO)NCCN[C@@H](CC)CO` [ETHAMBUTOL], for which the MIC in data set [1] came to 0.5 µg/mL (≈ 2.45 µM).
`NNC(=O)c1ccncc1` [ISONIAZID]: in data set [2], the IC50 at 72 h is above 450 µM.
Consider `CO[C@H]1/C=C/O[C@@]2(C)Oc3c(C)c(O)c4c(O)c(c(/C=N/N5CCN(C)CC5)c(O)c4c3C2=O)NC(=O)/C(C)=C\C=C\[C@H](C)[C@H](O)[C@@H](C)[C@@H](O)[C@@H](C)[C@H](OC(C)=O)[C@@H]1C` [RIFAMPIN], for which the MIC in data set [1] is 0.4 µg/mL (≈ 0.486 µM).
